# Active and inactive are the calls of the source. No cut-off for these calls is given here.
# How the values were obtained:
# Escherichia coli [1] = experiment: Antibacterial activity against ampicillin/ciprofloxacin/gentamicin/tetracycline-resistant Escherichia coli 555 assessed as growth inhibition after 18 to 24 hrs by broth microdilution method; type: functional
# Escherichia coli [2] = experiment: Bactericidal activity against ampicillin/tetracycline/gentamicin-resistant Escherichia coli 451 by agar plating method; type: functional
# Escherichia coli [3] = experiment: Bactericidal activity against chloramphenicol/ampicillin/trimethoprim/ciprofloxacin/nalidixic acid-resistant Escherichia coli 59 by agar plating method; type: functional
# Escherichia coli [4] = experiment: Bactericidal activity against ampicillin/kanamycin/trimethoprim/tetracyclin/ciprofloxacin/nalidixic acid-resistant Escherichia coli 81 by agar plating method; type: functional
# Escherichia coli [5] = experiment: Bactericidal activity against chloramphenicol/ampicillin/kanamycin/trimethoprim/ciprofloxacin/nalidixic acid-resistant Escherichia coli 132 by agar plating method; type: functional
# Escherichia coli [6] = experiment: Bactericidal activity against ampicillin/chloramphenicol/ciprofloxacin/gentamicin/tetracycline-resistant Escherichia coli 401 by agar plating method; type: functional
# Escherichia coli [7] = experiment: Bactericidal activity against ampicillin/ciprofloxacin/gentamicin/tetracycline-resistant Escherichia coli 555 by agar plating method; type: functional
# [8] = Inhibition of Escherichia coli DNA topoisomerase-1A using supercoiled pHOT1 plasmid DNA as substrate assessed as inhibition of DNA relaxation after 30 mins by agarose gel electrophoresis
# Procedure, shortened: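 Supercoiled plasmid DNA incubated with E. coli Topo IA in the presence of compound at […]. Relaxation products were resolved by electrophoresis on 1% agarose gel.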
# Escherichia coli [9] = experiment: Inhibition of Escherichia coli DNA gyrase using relaxed pHOT1 plasmid DNA as substrate assessed as inhibition of DNA supercoiling up to 100 uM after 30 mins by agarose gel electrophoresis
# Homo sapiens = species: Homo sapiens; experiment: Inhibition of human DNA topoisomerase-1B using supercoiled pHOT1 plasmid DNA as substrate assessed as inhibition of DNA relaxation at 100 uM after 30 mins by agarose gel electrophoresis
# Escherichia coli [10] = experiment: Antibacterial activity against Escherichia coli ATCC 25922 assessed as growth inhibition after 18 to 24 hrs by broth microdilution method; type: functional
# Escherichia coli [11] = experiment: Bactericidal activity against Escherichia coli DH5[alpha] by agar plating method; type: functional
# Escherichia coli [12] = experiment: Antibacterial activity against ampicillin/trimethoprim/nalidixic acid-resistant Escherichia coli 118 assessed as growth inhibition after 18 to 24 hrs by broth microdilution method; type: functional
# Escherichia coli [13] = experiment: Antibacterial activity against chloroamphenicol/ampicillin/kanamycin/trimethoprim/ciprofloxacin/nalidixic acid-resistant Escherichia coli 85 assessed as growth inhibition after 18 to 24 hrs by broth microdilution method; type: functional
# Escherichia coli [14] = experiment: Antibacterial activity against gentamicin/kanamycin/tetracycline/nalidixic acid-resistant Escherichia coli 360 assessed as growth inhibition after 18 to 24 hrs by broth microdilution method; type: functional
# Escherichia coli [15] = experiment: Antibacterial activity against ampicillin/tetracycline/gentamicin-resistant Escherichia coli 451 assessed as growth inhibition after 18 to 24 hrs by broth microdilution method; type: functional
# Escherichia coli [16] = experiment: Antibacterial activity against chloramphenicol/ampicillin/trimethoprim/ciprofloxacin/nalidixic acid-resistant Escherichia coli 59 assessed as growth inhibition after 18 to 24 hrs by broth microdilution method; type: functional
# Escherichia coli [17] = experiment: Antibacterial activity against ampicillin/kanamycin/trimethoprim/tetracyclin/ciprofloxacin/nalidixic acid-resistant Escherichia coli 81 assessed as growth inhibition after 18 to 24 hrs by broth microdilution method; type: functional
# Escherichia coli [18] = experiment: Antibacterial activity against chloramphenicol/ampicillin/kanamycin/trimethoprim/ciprofloxacin/nalidixic acid-resistant Escherichia coli 132 assessed as growth inhibition after 18 to 24 hrs by broth microdilution method; type: functional
# Escherichia coli [19] = experiment: Antibacterial activity against ampicillin/chloramphenicol/ciprofloxacin/gentamicin/tetracycline-resistant Escherichia coli 401 assessed as growth inhibition after 18 to 24 hrs by broth microdilution method; type: functional
# Escherichia coli [20] = experiment: Bactericidal activity against ampicillin/tetracycline-resistant Escherichia coli IP18 isolated from water source by agar plating method
# Escherichia coli [21] = experiment: Bactericidal activity against ampicillin/tetracycline/piperacillin-resistant Escherichia coli WB31 isolated from water source by agar plating method
# Escherichia coli [22] = experiment: Bactericidal activity against ampicillin/trimethoprim/piperacillin-resistant Escherichia coli MKNJ isolated from water source by agar plating method
# Escherichia coli [23] = experiment: Antibacterial activity against multidrug-resistant Escherichia coli IP9 isolated from water source assessed as growth inhibition after 18 to 24 hrs by broth microdilution method
# Escherichia coli [24] = experiment: Bactericidal activity against ampicillin/chloramphenicol/tetracycline/trimethoprim/ciprofloxacin-resistant Escherichia coli KK45 isolated from water source by agar plating method
# Escherichia coli [25] = experiment: Antibacterial activity against multidrug-resistant Escherichia coli IS 54 isolated from water source assessed as growth inhibition after 18 to 24 hrs by broth microdilution method; settings: IS 54, Water
# Escherichia coli [26] = experiment: Antibacterial activity against ampicillin/tetracycline-resistant Escherichia coli IP18 isolated from water source assessed as growth inhibition after 18 to 24 hrs by broth microdilution method
# Escherichia coli [27] = experiment: Antibacterial activity against tetracycline/trimethoprim-resistant Escherichia coli IST isolated from water source assessed as growth inhibition after 18 to 24 hrs by broth microdilution method
# Escherichia coli [28] = experiment: Bactericidal activity against ampicillin/trimethoprim/cefazolinl/piperacillin/cefuroxime/cefoxitine/cefepime/cefotaxime-resistant Escherichia coli KP21 isolated from water source by agar plating method
# Escherichia coli [29] = experiment: Antibacterial activity against ampicillin/chloramphenicol/tetracycline/trimethoprim/ciprofloxacin-resistant Escherichia coli KK45 isolated from water source assessed as growth inhibition after 18 to 24 hrs by broth microdilution method
# Escherichia coli [30] = experiment: Antibacterial activity against ampicillin/trimethoprim/cefazolinl/piperacillin/cefuroxime/cefoxitine/cefepime/cefotaxime-resistant Escherichia coli KP21 isolated from water source assessed as growth inhibition after 18 to 24 hrs by broth microdilution method
# Escherichia coli [31] = experiment: Antibacterial activity against cefazolinl/ampicillin/piperacillin/cefuroxime/cefepime/cefotaxime/tetracycline/ciprofloxacin-resistant Escherichia coli NG3 isolated from water source assessed as growth inhibition after 18 to 24 hrs by broth microdilution method
# Escherichia coli [32] = experiment: Antibacterial activity against cefazolinl/ampicillin/piperacillin/cefuroxime/cefepime/cefotaxime/tetracycline/trimethoprim-resistant Escherichia coli KK16 isolated from water source assessed as growth inhibition after 18 to 24 hrs by broth microdilution method
structure (smiles),measurement,setting,value
CCCN1CCN(c2ccc3nc(-c4ccc5nc(-c6ccc(OC)c(OC)c6)[nH]c5c4)[nH]c3c2)CC1,MIC50,Escherichia coli [1],16 µg/mL
same,MIC90,Escherichia coli [1],29.8 µg/mL
same,MBC,Escherichia coli [2],8 µg/mL
same,MBC,Escherichia coli [3],8 µg/mL
same,MBC,Escherichia coli [4],16 µg/mL
same,MBC,Escherichia coli [5],128 µg/mL
same,MBC,Escherichia coli [6],8 µg/mL
same,MBC,Escherichia coli [7],32 µg/mL
same,IC50,[8],3 µM
same,inhibition,Escherichia coli [9],inactive
same,inhibition,Homo sapiens,Active
same,MIC50,Escherichia coli [10],8 µg/mL
same,MIC90,Escherichia coli [10],12.5 µg/mL
same,MBC,Escherichia coli [11],4 µg/mL
same,MIC50,Escherichia coli [12],2 µg/mL
same,MIC90,Escherichia coli [12],3.2 µg/mL
same,MIC50,Escherichia coli [13],8 µg/mL
same,MIC90,Escherichia coli [13],15.2 µg/mL
same,MIC50,Escherichia coli [14],8 µg/mL
same,MIC90,Escherichia coli [14],15.2 µg/mL
same,MIC50,Escherichia coli [15],4 µg/mL
same,MIC90,Escherichia coli [15],7.6 µg/mL
same,MIC50,Escherichia coli [16],4 µg/mL
same,MIC90,Escherichia coli [16],7.5 µg/mL
same,MIC50,Escherichia coli [17],8 µg/mL
same,MIC90,Escherichia coli [17],14.5 µg/mL
same,MIC50,Escherichia coli [18],64 µg/mL
same,MIC90,Escherichia coli [18],118 µg/mL
same,MIC50,Escherichia coli [19],4 µg/mL
same,MIC90,Escherichia coli [19],7.2 µg/mL
same,MBC,Escherichia coli [20],8 µg/mL
same,MBC,Escherichia coli [21],16 µg/mL
same,MBC,Escherichia coli [22],8 µg/mL
same,MIC50,Escherichia coli [23],8 µg/mL
same,MIC90,Escherichia coli [23],15.4 µg/mL
same,MBC,Escherichia coli [24],8 µg/mL
same,MIC50,Escherichia coli [25],8 µg/mL
same,MIC90,Escherichia coli [25],14.8 µg/mL
same,MIC50,Escherichia coli [26],4 µg/mL
same,MIC90,Escherichia coli [26],7.6 µg/mL
same,MIC50,Escherichia coli [27],8 µg/mL
same,MIC90,Escherichia coli [27],14.9 µg/mL
same,MBC,Escherichia coli [28],16 µg/mL
same,MIC50,Escherichia coli [29],4 µg/mL
same,MIC90,Escherichia coli [29],7.7 µg/mL
same,MIC50,Escherichia coli [30],8 µg/mL
same,MIC90,Escherichia coli [30],14.8 µg/mL
same,MIC50,Escherichia coli [31],4 µg/mL
same,MIC90,Escherichia coli [31],7.6 µg/mL
same,MIC50,Escherichia coli [32],2 µg/mL
same,MIC90,Escherichia coli [32],3.7 µg/mL
CCCN1CCN(c2ccc3nc(-c4ccc5nc(-c6ccc(OCC)cc6)[nH]c5c4)[nH]c3c2)CC1,MIC50,Escherichia coli [1],4 µg/mL
same,MIC90,Escherichia coli [1],6.8 µg/mL
same,MBC,Escherichia coli [2],2 µg/mL
same,MBC,Escherichia coli [3],4 µg/mL
same,MBC,Escherichia coli [4],2 µg/mL
same,MBC,Escherichia coli [5],4 µg/mL
same,MBC,Escherichia coli [6],2 µg/mL
same,MBC,Escherichia coli [7],8 µg/mL
same,IC50,[8],2 µM
same,inhibition,Escherichia coli [9],inactive
same,inhibition,Homo sapiens,inactive
same,MIC50,Escherichia coli [10],0.2 µg/mL
same,MIC90,Escherichia coli [10],3.3 µg/mL
same,MBC,Escherichia coli [11],0.2 µg/mL
same,MIC50,Escherichia coli [12],1 µg/mL
same,MIC90,Escherichia coli [12],1.7 µg/mL
same,MIC50,Escherichia coli [13],1 µg/mL
same,MIC90,Escherichia coli [13],1.7 µg/mL
same,MIC50,Escherichia coli [14],1 µg/mL
same,MIC90,Escherichia coli [14],1.6 µg/mL
same,MIC50,Escherichia coli [15],1 µg/mL
same,MIC90,Escherichia coli [15],1.7 µg/mL
same,MIC50,Escherichia coli [16],2 µg/mL
same,MIC90,Escherichia coli [16],3.4 µg/mL
same,MIC50,Escherichia coli [17],1 µg/mL
same,MIC90,Escherichia coli [17],1.6 µg/mL
same,MIC50,Escherichia coli [18],2 µg/mL
same,MIC90,Escherichia coli [18],3.5 µg/mL
same,MIC50,Escherichia coli [19],1 µg/mL
same,MIC90,Escherichia coli [19],1.7 µg/mL
same,MBC,Escherichia coli [20],4 µg/mL
same,MBC,Escherichia coli [21],2 µg/mL
same,MBC,Escherichia coli [22],4 µg/mL
same,MIC50,Escherichia coli [23],1 µg/mL
same,MIC90,Escherichia coli [23],3.1 µg/mL
same,MBC,Escherichia coli [24],2 µg/mL
same,MIC50,Escherichia coli [25],0.5 µg/mL
same,MIC90,Escherichia coli [25],1.6 µg/mL
same,MIC50,Escherichia coli [26],1 µg/mL
same,MIC90,Escherichia coli [26],3.4 µg/mL
same,MIC50,Escherichia coli [27],0.5 µg/mL
same,MIC90,Escherichia coli [27],1.7 µg/mL
same,MBC,Escherichia coli [28],4 µg/mL
same,MIC50,Escherichia coli [29],0.5 µg/mL
same,MIC90,Escherichia coli [29],1.7 µg/mL
same,MIC50,Escherichia coli [30],0.5 µg/mL
same,MIC90,Escherichia coli [30],3.8 µg/mL
same,MIC50,Escherichia coli [31],0.5 µg/mL
same,MIC90,Escherichia coli [31],1.7 µg/mL
same,MIC50,Escherichia coli [32],0.5 µg/mL
same,MIC90,Escherichia coli [32],1.8 µg/mL

# Source: ChEMBL document CHEMBL3286094, “Synthesis and biological evaluation of novel bisbenzimidazoles as Escherichia coli topoisomerase IA inhibitors and potential antibacterial agents” (J Med Chem, 2014)
